Bioassay records from PubChem.
DTT redox prof: compounds producing H2O2 with reducing agent – biochemical, NIH compound library profiling, artefact control for MLSCN library redox annotation, primary screen. DTT-dependent redox cycling H2O2, phenol red/HRP absorbance; 100% = 100 µM peroxide control, 0% = buffer. activation, % at 10 µM. 0.03% of 200,000 active. AID 878;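 active = activation of at least 50% relative to the plate's high and low controls in the primary single-dose screen; inactive = activation below 50%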;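 also: compound incubated with DTT at 0.8 mM final as the reducing agent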
ROMK mod: human ROMK K+ channel modulation, primary screen; 2% of 130,000 active; B-score at 10 µM; Tet-inducible ROMK, thallium flux fluorescence; actives lie on both sides; P48048;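 active = signal ratio slope over the read window, or its plate-corrected B-score, at least 3 SD from the plate mean, either direction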;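 also: B-score of the F/F0 ratio slope over 7 to 12 s after thallium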
p97 inhibitor: human p97 ATPase inhibition; inhibition, % at 8 µM; 0.42% of 220,000 active; recombinant p97 ATPase, Kinase-Glo ATP luminescence, 3 h; AID 1481; P55072; in the data active = inhibition above about 15%;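 also: 0% = DMSO vehicle and 100% = wells lacking enzyme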
MDM2 E3 inh: Mdm2 E3 ligase (human) inhibition; 0.11% of 210,000 active; signal enhancement, % at 5 µM; cell-based MDM2 ubiquitination luciferase reporter, 2 h; 0 = plate control, 100 = twice control, blank-subtracted; Q00987; AID 1230;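 active = signal enhancement of 30% or more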;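 also: luminescence tracks abundance of the self-degrading MDM2-luciferase fusion protein; higher signal means inhibition of MDM2 E3 ligase activity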
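Buffer or medium: Cells held in DMEM | Assay system: Stable mammalian line carrying autodegrading MDM2–luciferase fusion reporter | Quantity: 2000 cells/well | Times: 4 h settle plus 2 h compound, 37 °C | Doses: One concentration, 5 µM, with 0.2% DMSO | Technique: Luminescence with SteadyLite reagent, 15 min at room temperature | Benchmarks: Plate controls and plate blanks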
PKD1 kinase inh: inhibitors of human PKD1 kinase. Q15139. 0.056% of 200,000 active. PKD1 kinase fluorescence polarization assay. inhibition, % (no concentration beside the values); in the data active = inhibition above about 50%
KCC2 mod: KCC2 (human) Cl- transport modulation; Q9H2X9; AID 1456; KCC2 cells, thallium flux FluoZin-2 fluorescence; B-score of Tl+ flux slope (higher = more flux/activation; lower = inhibition) at 10 µM; 2.2% of 190,000 active;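 active = thallium flux slope and its plate-corrected score both differing from the plate sample mean at a set confidence after two filtering rounds, in either direction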;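 also: slope of fluorescence scaled to starting intensity during 10 to 20 s after thallium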
KCC2 sec1: KCC2 (human) modulation, secondary assay; 15% of 3,700 active; HEK293-KCC2, thallium flux, FluoZin2 fluorescence; hits give high values; AID 1713; normalised thallium flux (F/F0 slope) at 10 µM; shares compounds with KCC2 mod;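 active = thallium flux slope above the same plate's solvent-only control mean plus 3 SD; inconclusive = the two replicate wells disagree; inactive = no significant difference from solvent-only control wells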
KCC2 bumet counter: thallium flux persisting under bumetanide in KCC2 cells, counter-screen secondary assay; shares compounds with KCC2 mod; HEK293-KCC2 + bumetanide/ouabain, thallium flux FluoZin2; hits give high values; normalized thallium flux at 10 µM; 49% of 3,700 active;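 active = thallium entry rate above the same plate's blocked-transporter control wells by more than 3 SD; inconclusive = the two repeat wells disagree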;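 also: raw slope of fluorescence over initial fluorescence between 10 and 20 s after thallium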
KCC2 sec2: KCC2 (human) modulation, second secondary assay; HEK293-KCC2, thallium flux FluoZin2 fluorescence; actives lie on both sides; F/F0 rise rate, 10–20 s post-thallium; normalized thallium flux at 10 µM; 23% of 3,700 active; shares compounds with KCC2 mod;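 active = thallium flux slope more than 3 SD above or below the plate's solvent-only control mean, mostly below; inconclusive = the two repeat wells disagreed; inactive = no significant shift from solvent-only controls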;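 also: raw slope with 0.1% DMSO as baseline and bumetanide as block control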
HEK counter1: counter-screen for KCC2 modulators: effect in parental HEK293 cells | shares compounds with KCC2 mod | thallium flux FluoZin2, ouabain; baseline-ratio fluorescence slope, 10–20 s after thallium | thallium flux rate (normalised fluorescence) at 10 µM | 46% of 3,700 active | AID 1716;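 active = thallium flux rate significantly above the same plate's solvent-only control wells, beyond their mean plus 3 SD; inconclusive = the two replicate wells gave conflicting results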
KCC2 ouabain: confirmation of human KCC2 modulators with ouabain. shares compounds with KCC2 mod. 48% of 3,700 active. raw Tl+ flux slope (below DMSO = inhibition, above = activation) at 10 µM. AID 1717. HEK293-KCC2, thallium flux FluoZin2 fluorescence; bidirectional: low = inhibitor, high = activator;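 active = thallium flux slope beyond 3 SD from same-plate DMSO control mean in most replicates, usually higher, sometimes lower; inconclusive = repeat tests gave conflicting results; inactive = no significant difference from controls in most replicates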;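 also: slope of initial-normalized fluorescence between seconds 10 and 20 after thallium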
HEK293 Tl flux2: counter-screen for KCC2 modulators: effect in parental HEK293 cells | shares compounds with KCC2 mod | thallium flux FluoZin-2 fluorescence slope | thallium flux slope at 10 µM | 33% of 3,700 active;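 active = thallium flux slope above the same plate's solvent-control mean plus 3 SD in both duplicate wells; inconclusive = duplicate wells that disagreed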;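 also: run without ouabain in cells lacking the KCC2 cotransporter; slope of fluorescence scaled to its starting value between 10 and 20 s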
* marks the source's active call; other numbers are inactive results; ? = inconclusive; / = no result shown. This is a sample that favours compounds with a hit; in the whole collection about 3.4% have one here.

SMILES	DTT redox prof	ROMK mod	p97 inhibitor	MDM2 E3 inh	PKD1 kinase inh	KCC2 mod	KCC2 sec1	KCC2 bumet counter	KCC2 sec2	HEK counter1	KCC2 ouabain	HEK293 Tl flux2
CCN(CC)C(=S)SCC(=O)Nc1ncc2c(n1)CC(C)(C)CC2=O	/	/	2	3	/	5.6*	0.0058	0.0049	0.031	0.0075	0.019	0.011
O=C(Cc1cccs1)Nc1ccc(S(=O)(=O)N2CCCC2)cc1	-1	0.74	0	-20	2	-3.7*	0.0077	0.006	0.035	0.004	0.02	0.011
O=C(c1cccc(C(=O)N2CCN(c3ccccc3)CC2)c1)N1CCN(c2ccccc2)CC1	3	-0.28	-2	-11	-10	0.7	/	/	/	/	/	/
O=C(Cc1ccccc1)N/N=C/c1ccc([N+](=O)[O-])s1	-3	-0.13	-2	-9	0	/	0.0078	?	0.031	?	0.02	?
O=C1C2Sc3[nH]c(=O)sc3C(c3ccccc3)C2C(=O)N1c1ccccc1 (centres undefined)	-3	/	4	-13	-3	-12*	?	0.0052	0.017*	0.0087	?	0.011
COC(=O)c1sc(NC(=S)NC(=O)c2ccccc2F)nc1C	-1	1.2	-2	-4	0	36*	0.0079	0.037*	?	0.033*	0.04*	0.022*
O=[N+]([O-])c1ccc(N/N=C/c2sc(N3CCOCC3)nc2-c2ccccc2)c(S(=O)(=O)Nc2ccc(Cl)cc2)c1	-1	-0.1	-3	-23	16	1.2	/	/	/	/	/	/
CCOC(=O)C1CCCN(C(=O)c2cn(CC(C)C)c(=O)c3cc(OC)c(OC)cc23)C1 (centres undefined)	3	0.51	2	5	-6	0.21	/	/	/	/	/	/
O=C(OCC#Cc1c(COC(=O)c2ccccc2)nnn1Cc1ccccc1)c1ccccc1	/	/	/	-2	/	1.8*	0.007	0.004	0.028	0.0073	0.018	0.01
CCC(C)(C)n1nnnc1C(c1ccc(O)c(OC)c1)N1CCN(c2nc3ccccc3s2)CC1 (centres undefined)	-2	/	5	-25	7	-4.3*	0.008	0.0047	0.023*	0.007	0.016*	0.01
CCOc1ccc(NC(=S)NCc2ccc3c(c2)OCO3)cc1	/	/	0	-9	/	0.31	/	/	/	/	/	/
Nc1ccc(C(=O)OCC(=O)N2CCc3ccccc3C2)cc1[N+](=O)[O-]	0	-0.4	1	-4	-10	-5.9*	0.0057	0.0058	0.027*	?	0.012*	0.01
O=C(Cn1c(=O)n(CC2CCCO2)c(=O)c2ccccc21)N1CCN(c2ccccc2)CC1 (centres undefined)	-1	/	5	-12	0	/	/	/	/	/	/	/
Cc1nnc(SCC(=O)Nc2c(C)n(C)n(-c3ccccc3)c2=O)n1Cc1ccccc1	-2	0.75	-2	-14	0	0.19	/	/	/	/	/	/
Cc1cccc(NC(=O)c2cccc(N3C(=O)C4C5CCC(C5)C4C3=O)c2)c1C (centres undefined)	-3	-0.76	2	13	-10	6.2*	0.0075	0.0046	0.029	0.0079	0.019	0.011
C=CCNC(=S)NC(=O)c1ccc(C)c(Br)c1	-1	0.81	-5	-41	2	40*	0.018*	0.092*	0.041	?	0.064*	0.022*
CC(=O)c1ccc(NC(=O)Nc2ccncc2)cc1	0	-0.73	2	-25	3	-0.55	/	/	/	/	/	/
O=C(NCc1cccnc1)c1ccc(COc2ccc(Cl)cc2Cl)o1	-1	-0.13	-2	-9	6	-4.4*	0.0098	0.0072	0.029*	0.0036	0.015*	0.011
O=C1C2C(c3cccc(/C=C/c4ccccc4)c3)CC=CC2C(c2ccc3ccccc3c2)N1Cc1ccccc1 (centres undefined)	/	/	/	5	/	0.048	/	/	/	/	/	/
COc1ccccc1N(CC(O)COc1ccc(C)cc1)S(=O)(=O)c1ccccc1 (centres undefined)	0	/	5	-5	-6	-0.53	/	/	/	/	/	/
c1ccc(CCn2nnnc2C(c2cccnc2)N2CCOCC2)cc1 (centres undefined)	-2	-0.11	2	-14	2	1.9	/	/	/	/	/	/
Nc1c(C(=O)c2ccc(Cl)cc2)sc2nsc(SCCN3CCOCC3)c12	/	/	5	-5	/	0.21	/	/	/	/	/	/
S=c1[nH]nc(-c2ccc3ccccc3n2)n1-c1ccccc1Cl	0	/	4	-1	3	6*	0.011	0.026*	0.033	0.013*	0.025	0.01
CC(=O)c1cccc(NC(=O)NNC(=O)c2ccc(Cl)cc2Cl)c1	0	0.98	4	5	8	0.03	/	/	/	/	/	/
C=CCN(CC=C)C(=S)Nc1cc(Cl)ccc1OC	1	0.45	2	-21	1	-0.2	/	/	/	/	/	/
SMILES	DTT redox prof	ROMK mod	p97 inhibitor	MDM2 E3 inh	PKD1 kinase inh	KCC2 mod	KCC2 sec1	KCC2 bumet counter	KCC2 sec2	HEK counter1	KCC2 ouabain	HEK293 Tl flux2
O=C(Cn1nc2ccccc2n1)N/N=C/c1cc(Cl)cc([N+](=O)[O-])c1O	-1	2	-2	-10	2	-5.3*	0.0071	?	0.025*	0.0071	?	0.011
Cc1[nH]n(C2=NCCS2)c(=O)c1N=Nc1cccc(C(F)(F)F)c1	0	1	2	-11	8	21*	0.0063	0.075*	0.049*	0.034*	0.055*	0.035*
CCOc1ccc(C(=O)NCC(=O)OCc2c(F)cccc2Cl)cc1OCC	0	/	-4	-11	2	0.75	/	/	/	/	/	/
CCc1cc2c(=O)n(C(C)C(=O)OC3CCCCC3)cnc2s1 (centres undefined)	1	-2	-3	-4	5	-0.084	/	/	/	/	/	/
CCn1ccnc1CNC(=O)CC1C(=O)NCCN1Cc1ccccc1F (centres undefined)	0	0.002	5	9	0	1.1	/	/	/	/	/	/
COc1ccc(-c2csc(NC(=O)Cc3cccc4ccccc34)c2C(=O)O)cc1	1	0.58	5	-4	4	-4.1*	0.0078	0.0051	0.028	0.0084	0.017	0.011
Cn1c(O)c(N=NC(=S)Nc2ccccc2F)c2cc(S(=O)(=O)N3CCOCC3)ccc21	0	0.1	6	-4	-2	37*	0.016*	0.056*	0.036	?	0.044*	?
